The source made the active and inactive calls. The calls are words filed in the database; no cut-off is given here.

One assay deals with HEK293. In words: Induction of cyp24A1 mRNA expression in HEK293 cells at 100 nM after 24 hrs by real-time PCR. Format: functional, cell-based. Particulars: Homo sapiens. In a few lines: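 Cells seeded at 1 × 10⁴ per well and treated 24 h later with ethanol vehicle or 100 nM ligand for 24 h. Total RNA taken by a chloroform method, reverse-transcribed, and target mRNA quantified by SYBR Green real-time PCR, normalized to ACTIN mRNA. Culture media: HEK293 in DMEM 5% FBS; SW480 and HaCaT in DMEM 10% FBS; MG63 in MEM 10% FBS; THP-1 and U937 in RPMI1640 10% FBS; all at 37 °C, 5% CO₂.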
For orientation: Quantitative PCR measures a nucleic acid by following its amplification.
As to `C=C1/C(=C\C=C2/CCC[C@]3(C)[C@@H]([C@H](C)CCCC(C)(C)O)CC[C@@H]23)C[C@@H](O)C[C@@H]1O`, the outcome was Active.

In the next assay the target is T1, Vitamin D3 receptor (Homo sapiens) (UniProt P11473).
T1 sequence (whole entry): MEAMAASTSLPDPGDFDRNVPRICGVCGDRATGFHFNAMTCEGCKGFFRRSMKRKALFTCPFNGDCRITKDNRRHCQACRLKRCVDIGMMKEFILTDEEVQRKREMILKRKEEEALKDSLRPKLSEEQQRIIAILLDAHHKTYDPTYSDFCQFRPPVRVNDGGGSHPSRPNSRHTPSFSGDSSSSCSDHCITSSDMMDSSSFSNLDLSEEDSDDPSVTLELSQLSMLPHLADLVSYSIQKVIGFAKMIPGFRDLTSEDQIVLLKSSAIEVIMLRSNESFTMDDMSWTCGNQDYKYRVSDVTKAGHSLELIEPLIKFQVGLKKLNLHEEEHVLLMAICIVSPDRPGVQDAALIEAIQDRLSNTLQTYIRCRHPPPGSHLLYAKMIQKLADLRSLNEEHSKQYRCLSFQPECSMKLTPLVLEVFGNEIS
In words: Inhibition of 1,25(OH)2D3-induced transactivation of human VDR expressed in HEK293 cells cotransfected with mouse VDRE, Tk-Sppx3-LUC reporter plasmid measured after 24 hrs by luciferase reporter assay. Format: cell-based.
Settings: not given
In a few lines: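 HEK293 cells in DMEM with 5% FBS were calcium-phosphate cotransfected with TK-Spp×3-LUC reporter, pCMX-β-galactosidase, pCMX-VDR and pCMX-RXRα. Cells were then exposed to a range of test concentrations together with 10 nM 1,25(OH)₂D₃. Harvest came 16–24 h later, with luciferase normalized to β-galactosidase.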
On the technique in general: A reporter such as luciferase makes a cellular process visible.
`C=C1[C@H](O)CC(=C/C=C2\CCC[C@]3(C)[C@@H]([C@H](C)/C=C/C[C@H](O)C45CC6CC(CC(C6)C4)C5)CC[C@@H]23)C[C@H]1O`: the inhibition result was “Dose-dependent effect”.

The values are drawn from ChEMBL document CHEMBL3259615, “Combination of triple bond and adamantane ring on the vitamin D side chain produced partial agonists for vitamin D receptor” (J Med Chem, 2014).
